# Screens from PubChem BioAssay.
# Hits are enriched below; roughly 2% of the tested compounds scored in any of these assays.
# NSD2 inh: NSD2 histone methyltransferase inhibitors, primary screen, biochemical, AlphaScreen, single concentration, set 2 | Histone-lysine N-methyltransferase NSD2 (Homo sapiens), O96028 | NSD2 peptide methylation, 120 min | inhibition, % at 12.5 µM | 0.54% of 310,000 active; in the data active = inhibition above about 50%
# Target sequence (O96028 whole entry, looked up): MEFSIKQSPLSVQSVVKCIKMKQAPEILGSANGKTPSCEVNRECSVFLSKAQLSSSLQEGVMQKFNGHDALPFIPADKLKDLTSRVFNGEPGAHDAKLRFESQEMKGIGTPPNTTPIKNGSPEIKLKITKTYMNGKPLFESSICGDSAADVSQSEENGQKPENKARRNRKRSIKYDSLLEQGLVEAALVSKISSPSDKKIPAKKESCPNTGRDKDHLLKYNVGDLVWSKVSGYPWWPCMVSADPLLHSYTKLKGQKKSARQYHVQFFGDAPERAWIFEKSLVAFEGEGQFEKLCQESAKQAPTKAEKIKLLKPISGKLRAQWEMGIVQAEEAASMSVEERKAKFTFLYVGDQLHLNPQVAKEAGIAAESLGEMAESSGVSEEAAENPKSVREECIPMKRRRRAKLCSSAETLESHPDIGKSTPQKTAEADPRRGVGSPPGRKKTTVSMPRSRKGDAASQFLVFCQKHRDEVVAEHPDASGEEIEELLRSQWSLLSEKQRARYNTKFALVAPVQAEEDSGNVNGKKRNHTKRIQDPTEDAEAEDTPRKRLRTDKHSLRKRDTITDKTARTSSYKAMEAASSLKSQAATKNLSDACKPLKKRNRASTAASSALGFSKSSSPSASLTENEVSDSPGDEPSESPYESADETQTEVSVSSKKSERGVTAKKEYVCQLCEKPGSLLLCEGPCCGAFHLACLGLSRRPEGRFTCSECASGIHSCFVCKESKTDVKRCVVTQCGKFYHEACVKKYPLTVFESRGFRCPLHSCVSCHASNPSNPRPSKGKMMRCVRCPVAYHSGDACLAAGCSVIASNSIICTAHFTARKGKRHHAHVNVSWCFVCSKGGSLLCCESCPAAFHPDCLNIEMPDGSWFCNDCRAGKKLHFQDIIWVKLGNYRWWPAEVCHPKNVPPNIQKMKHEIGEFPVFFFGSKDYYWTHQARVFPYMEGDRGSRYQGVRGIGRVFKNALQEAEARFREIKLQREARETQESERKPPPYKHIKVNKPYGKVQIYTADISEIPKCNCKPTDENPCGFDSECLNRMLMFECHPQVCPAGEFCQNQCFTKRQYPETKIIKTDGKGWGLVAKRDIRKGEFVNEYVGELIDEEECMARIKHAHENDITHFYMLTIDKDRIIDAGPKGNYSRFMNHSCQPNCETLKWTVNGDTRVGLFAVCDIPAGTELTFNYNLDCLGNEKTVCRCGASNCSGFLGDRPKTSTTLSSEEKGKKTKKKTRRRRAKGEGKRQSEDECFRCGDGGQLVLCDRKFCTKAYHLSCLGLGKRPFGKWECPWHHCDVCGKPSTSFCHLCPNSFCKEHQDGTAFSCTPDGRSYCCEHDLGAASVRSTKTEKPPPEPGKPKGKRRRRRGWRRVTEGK
# XiGFP reactiv: activators of inactive X chromosome reactivation, primary screen, imaging, XiGFP fibroblasts, GFP high-content imaging, set 2 | XiGFP mouse fibroblasts, % GFP-positive cells imaging, 3 d; cells co-treated with 5-aza-dC sensitizer; scaled so ellipticine positive control = 100% | activation, % at 7.58 µM | 0.055% of 360,000 active | AID 743238, 2013;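 active = mean normalized replicate activation at least 10% and every replicate at or above 10%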;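 also: 0% = median of on-plate neutral control wells and 100% = ellipticine 6 µM median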
#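 Material: XiGFP fibroblasts, SV40-immortalized. Buffer or medium: DMEM plus 5-aza-dC sensitizer. Compound: single concentration per compound, delivered by pin transfer. Times: 3 days compound exposure. Controls: ellipticine 6 µM.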
# SR-BI DiI inh: inhibitors of SR-BI mediated HDL lipid uptake, primary screen, ldlA[mSR-BI] cells, fluorescence, single point; AID 488896, 2010; inhibition, % at 12.5 µM; ldlA[mSR-BI] CHO cells, DiI-HDL uptake fluorescence, 3 h; 0.96% of 320,000 active;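 active = mean replicate inhibition of at least 70% and a set share of replicates each scoring 70 or more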;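 also: 0% = median of neutral control wells and 100% = median of positive control wells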
# HGIII-sPLA2 inh: human group III sPLA2 inhibitors, primary screen, biochemical, QFRET, BODIPY PC-A2 liposome substrate; Group 3 secretory phospholipase A2 (Homo sapiens), Q9NZ20; QFRET BODIPY PC-A2 liposome hydrolysis, fluorescence; inhibition, % at 12.2 µM; 0.56% of 370,000 active; AID 743126, 2013;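 active = inhibition above mean plus 3 SD of compounds lying within the high and low control bounds, cut at about 19% in these data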;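 also: 0% = median of test compound wells and 100% = no enzyme DMSO wells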
# SR-BI uptake up: activators of SR-BI mediated DiI-HDL uptake, primary screen, ldlA[mSR-BI] CHO cells, DiI fluorescence. 3 h; 100 = double the neutral-control signal. activation, % at 12.5 µM. 0.096% of 320,000 active. AID 504775, 2011;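 active = mean replicate activation of at least 60% and every replicate at or above 60%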;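 also: 0% = median plate neutral-control signal and 100% = twice that signal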
#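 material = CHO ldlA[mSR-BI] cells | medium = Ham's F12 with 0.5% BSA, HEPES 25 mM, pH 7.4 | reagent = fluorescent DiI-HDL, 10 µg/mL final | compound dosing = single-point compound dose | incubation = 3 h, 37 °C | measured by = bottom-read fluorescence, 550/595 nm | measure = HDL uptake via cellular fluorescence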
# ARNT-TACC3 inh: disruptors of ARNT/TACC3 protein interaction, primary screen, biochemical, AlphaScreen, single concentration. AlphaScreen His-ARNT PAS-B/GST-TACC3 binding, luminescence; TACC3 fragment carries E629A point mutation. inhibition, % at 9.99 µM. 0.66% of 390,000 active. AID 623870, 2012;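 active = mean inhibition of replicates at least 50% and at least half of replicates each reaching 50%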;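 also: 0% = complete ARNT plus TACC3 wells and 100% = ARNT alone without TACC3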
# sPLA2 confirm: human group III sPLA2 inhibitors, confirmation, biochemical, QFRET, triplicate; shares compounds with HGIII-sPLA2 inh; recombinant hGIII-sPLA2, BODIPY PC-A2 QFRET fluorescence; inhibition, % at 12.2 µM; 34% of 2,000 active; AID 743280, 2014;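 active = mean inhibition across triplicates above the hit cutoff set in the earlier primary screen, cut at about 19% in these data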;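 also: 0% = enzyme with DMSO and 100% = DMSO wells lacking enzyme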
# BODIPY interf: 535nm fluorescence optical interference, confirmation, artefact control for HGIII-sPLA2 inhibitor project, biochemical, QFRET | shares compounds with HGIII-sPLA2 inh | BODIPY FL product fluorescence interference | inhibition, % at 12.2 µM | 8.5% of 2,000 active | AID 743282, 2014;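 active = average inhibition above the solvent-only control mean plus 3 SD, cut at about 6% in these data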;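 also: 0% = DMSO with substrate plus product and 100% = DMSO with substrate alone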
# 535nm interf DR: 535nm fluorescence optical interference, dose response, artefact control for HGIII-sPLA2 inhibitor project, biochemical, QFRET | shares compounds with HGIII-sPLA2 inh | BODIPY FL product fluorescence interference, cell-free | IC50, µM | 240 tested, under 10 active;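 active = IC50 at or below 10 µM; inactive = IC50 above 10 µM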
# * marks the source's active call; other numbers are inactive results; x = not tested or not shown.
SMILES,NSD2 inh,XiGFP reactiv,SR-BI DiI inh,HGIII-sPLA2 inh,SR-BI uptake up,ARNT-TACC3 inh,sPLA2 confirm,BODIPY interf,others
c1ccc(Nc2ccccc2Nc2ccccn2)nc1,4,x,-11,1,11,3,x,x,
CCOCCOc1nc2c(c(=O)n(C)c(=O)n2C)n1CCc1ccccc1,5,x,15,0,-15,1,x,x,
Cc1ccc(NC(=O)NNC(=O)c2cc3ccccc3cc2O)cc1C,2,0,2,28*,-2,-7,26*,3,
N#CCCN1CCCc2cc(N=Nc3ccc(C(F)(F)F)cc3)ccc21,22,0,98*,23*,-98,17,24*,8.4*,
CCN(CC)c1ccc(C(=O)NNC(=O)CCl)cc1,1,0,x,1,x,-1,x,x,
CC(=O)Nc1cccc(NC(C)=O)n1,1,x,6,1,-6,-1,x,x,
O=C(NNS(=O)(=O)c1ccccc1F)c1cccc(S(=O)(=O)N2CCOCC2)c1,-1,0,-11,2,11,-4,x,x,
Cc1cccnc1NC(=S)Nc1ccc(F)cc1F,-3,0,21,20*,-21,-1,21*,-4,
Nc1[nH]nc2nnc(-c3c(-c4ccccc4)nn4ccccc34)cc12,x,x,x,22*,x,x,9,-3,
Cc1ccccc1CSCCNC(=O)CCSc1ccccc1,-2,x,-25,-5,25,-7,x,x,
CC(C)C(C(=O)O)N1C(=O)C2C3CCC(C3)C2C1=O (configuration not stated),0,0,x,9,x,x,x,x,
CC1(c2ccc(OCC#N)cc2)C=C(c2ccc(OCC#N)cc2)n2nc(C(F)(F)F)nc2N1 (configuration not stated),-6,0,34,-36,-34,-4,x,x,
Cc1onc(-c2ccccc2)c1C(=O)NC(=S)NNC(=O)c1cc(-c2ccc(F)cc2)n[nH]1,-2,0,44,29*,-44,1,41*,-16,
COc1ccc(NC(=O)N(C)C[C@@H]2Oc3cc(-c4cccc(C(=O)N(C)C)c4)ccc3S(=O)(=O)N([C@@H](C)CO)C[C@H]2C)cc1,x,0,x,x,x,-7,x,x,
C[C@@H](NC(=O)C[C@@H]1C[C@H]2c3cc(NC(=O)CN(C)C)ccc3O[C@H]2[C@H](CO)O1)c1ccccc1,x,0,x,x,x,0,x,x,
COc1ccc(/C=C(\C#N)c2nc3ccc(C)cc3[nH]2)cc1Oc1ccc(C(F)(F)F)cc1[N+](=O)[O-],-1,0,67,20*,-67,34,-5,-13,
COC(=O)c1ccc(NC(=S)NC(=O)c2cccnc2)cc1,-2,0,19,21*,-19,2,13,-4,
C[C@@H]1CCCCO[C@@H](CN(C)Cc2ccc(C(F)(F)F)cc2)[C@H](C)CN([C@H](C)CO)C(=O)c2cc(NC(=O)NC3CCCCC3)ccc2O1,x,0,x,x,x,-5,x,x,
CN(C)C(=O)c1cc2c(c(-c3cccc(-c4ccccc4)c3)n1)[C@@H](CCO)N([S@](=O)C(C)(C)C)C2,x,0,x,x,x,x,x,x,
Cc1cc2nc(-c3ccc[nH]c3=O)n(Cc3ccccc3F)c2cc1C,-2,0,8,19*,-8,-1,-2,-13,
CC(C)(C)C(=O)NC(=S)Nc1ccc(C(F)(F)F)cc1,0,0,2,21*,-2,-4,19,-4,
Cc1[nH]c2ccccc2c1C(c1ccccn1)N1CCC(C)CC1 (configuration not stated),x,x,-22,1,22,1,x,x,
CNc1ccccc1C(=O)OCC(=O)N(CCOC)c1c(N)n(CC(C)C)c(=O)[nH]c1=O,-6,0,-4,20*,4,-4,11,-8,
Cc1ccnc(NC(=O)c2cccc(OC(F)F)c2)n1,1,0,x,1,x,-2,x,x,
CCn1c(-c2csc(C(C)C)c2)n[nH]c1=S,-1,0,-23,22*,23,3,29*,2,535nm interf DR=>122
SMILES,NSD2 inh,XiGFP reactiv,SR-BI DiI inh,HGIII-sPLA2 inh,SR-BI uptake up,ARNT-TACC3 inh,sPLA2 confirm,BODIPY interf,others
CC(c1ccccc1)N(NC(=O)C(O)(c1ccccc1)c1ccccc1)C(=O)c1ccccc1 (configuration not stated),1,0,-17,22*,17,x,13,-19,
COc1ccc2sc(-c3ccccc3OC)c(C#CCCO)c2c1,x,0,4,-3,-4,4,x,x,
Cc1nccn1CC1CCc2c(c3ccccc3n2C)C1=O (configuration not stated),x,0,-16,-2,16,0,x,x,
CCN(CC)C(=O)/C(=C/c1ccc2c(c1)OCO2)NC(=O)c1ccc(Br)cc1,2,0,75*,20*,-75,13,4,-15,
Cc1ccc(C2CC2C(=O)NNC(=S)Nc2ccc(Cl)cc2)cc1 (configuration not stated),0,x,-35,21*,35,13,9,12*,
CCC(Oc1cccc(C)c1)C(=O)Nc1ccccc1C(=O)N1CCOCC1 (configuration not stated),4,0,-22,0,22,2,x,x,
CCc1cccc(NC(=O)C2CCCN(S(=O)(=O)c3c(C)[nH]c(=O)[nH]c3=O)C2)c1 (configuration not stated),0,x,-24,2,24,-3,x,x,
Cc1cccnc1NC(=O)C1CCCN1S(=O)(=O)c1ccc(Cl)cc1 (configuration not stated),0,0,-14,1,14,-3,x,x,
O=C(OCc1ccccc1)C1=NNC2C(=O)N(c3ccccc3)C(=O)C12 (configuration not stated),1,0,-23,23*,23,0,1,-3,
COc1cccc(Nc2nc(C(N)C(C)C)cs2)n1 (configuration not stated),2,0,x,28*,x,x,10,-13,
Nc1cccc(Nc2nc(OC(C(F)(F)F)C(F)(F)F)nc(OC(C(F)(F)F)C(F)(F)F)n2)c1,2,x,2,28*,-2,3,31*,-3,535nm interf DR=>122
